# ChEMBL document CHEMBL3351467, “Ligand-free Pd-catalyzed C-N cross-coupling/cyclization strategy: an unprecedented access to 1-thienyl pyrroloquinoxalines for the new approach towards apoptosis” (Eur J Med Chem, 2014)
# Activity calls are given as the source filed them. No cut-off for these calls is given here.
# What was measured:
# Danio rerio [1] = species on record: Danio rerio; test: Toxicity in Zebrafish embryo assessed as induction of changes in brain region at 1 uM; type: organism-based; conditions: in vivo
# Summary of the method: (§1)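 Embryos at 1 dpf dechorionated with 0.5 mg/ml pronase E and washed in E3. Exposed 6 per well to compound serially diluted in E3 with a final 0.1% DMSO, at 28.5 °C until 5 dpf. Embryos then washed, anaesthetised with 0.008% tricaine and scored blind for body shape, somites, notochord, tail, intestine, fins, brain, jaws, heart, liver and swim bladder. Phenobarbital (3 mM) served as positive control.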
# [2] = Therapeutic index, ratio of NOAEL in Zebrafish embryos to apoptotic EC50 in Zebrafish embryos; type: organism-based, Danio rerio; conditions: read-out: TI
# Danio rerio [3] = species on record: Danio rerio; test: Toxicity in Zebrafish embryo assessed as induction of changes in upper jaw region at 1 uM; type: organism-based; conditions: in vivo; summary of the method: as §1
# Danio rerio [4] = species on record: Danio rerio; test: Toxicity in Zebrafish embryo at 1 to 30 uM; type: organism-based; conditions: in vivo; summary of the method: as §1
# Danio rerio [5] = species on record: Danio rerio; test: Toxicity in Zebrafish embryo assessed as induction of changes in fins region at 1 uM; type: organism-based; conditions: in vivo; summary of the method: as §1
# Danio rerio [6] = species on record: Danio rerio; test: Toxicity in Zebrafish embryo assessed as induction of changes in notochords at 1 uM; type: organism-based, Notochord; conditions: in vivo; summary of the method: as §1
# Danio rerio [7] = species on record: Danio rerio; test: Hepatotoxicity in Zebrafish embryo at 1 to 3 uM incubated at 28 degC until 7 days post fertilization; type: organism-based; conditions: in vivo, 168 h
# Summary of the method: (§2)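 Larvae at 4 dpf exposed in 24-well plates, 6 per well in 0.1% DMSO, to final 1, 3, 10 and 30 concentrations, incubated at 28 °C until 7 dpf. Washed in E3 and anaesthetised with tricaine. Images scored for liver size, liver degeneration and yolk sac retention as percentages. Amiodarone served as positive control.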
# Danio rerio [8] = species on record: Danio rerio; test: Toxicity in Zebrafish embryo assessed as induction of changes in liver region at 1 uM; type: organism-based; conditions: in vivo; summary of the method: as §1
# Danio rerio [9] = species on record: Danio rerio; test: Induction of apoptosis in Zebrafish embryo at 1 to 10 uM incubated for 24 to 48 hrs by acridine orange based fluorescence microscopy; type: functional, organism-based
# Summary of the method: (§3)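 Embryos dechorionated by hand at 24 hpf, 6 per well in two sets, in 0.1% DMSO. Compound added from serially diluted working stocks, kept at 28 °C for 24 h and 48 h. Washed three times in E3, stained 30 min with acridine orange ([…]) in E3, rinsed twice, then examined for apoptosis.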
# Danio rerio [10] = species on record: Danio rerio; test: Toxicity in Zebrafish embryo assessed as induction of changes in swim bladder region at 1 uM; type: organism-based; conditions: in vivo; summary of the method: as §1
# Danio rerio [11] = species on record: Danio rerio; test: Hepatotoxicity in Zebrafish embryo at 10 to 30 uM incubated at 28 degC until 7 days post fertilization; type: organism-based; conditions: in vivo, 168 h; summary of the method: as §2
# Danio rerio [12] = species on record: Danio rerio; test: Toxicity in Zebrafish embryo assessed as induction of changes in somites at 1 uM; type: organism-based; conditions: in vivo; summary of the method: as §1
# [13] = molecular target: 3',5'-cyclic-AMP phosphodiesterase 4B (Homo sapiens) (UniProt Q07343); test: Inhibition of recombinant His-tagged PDE4B1 (unknown origin) expressed in Sf9 cells at 30 uM pre-incubated for 15 mins before cAMP substrate addition by luminescence assay
# Summary of the method: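 PDE4B1 purified in house (10 ng) pre-incubated 15 min with compound or DMSO vehicle. cAMP substrate ([…]) added for 1 h, then reaction stopped and detection reagent applied 10 min in the dark. Luminescence (RLU) read. % inhibition = (RLU vehicle − RLU inhibitor)/RLU vehicle × 100.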
# Danio rerio [14] = species on record: Danio rerio; test: Toxicity in Zebrafish embryo assessed as induction of changes in lower jaw region at 1 uM; type: organism-based; conditions: in vivo; summary of the method: as §1
# Danio rerio [15] = species on record: Danio rerio; test: Induction of apoptosis in Zebrafish embryo incubated for 24 to 48 hrs by acridine orange based fluorescence microscopy; type: functional, organism-based; summary of the method: as §3
# Danio rerio [16] = species on record: Danio rerio; test: Teratogenicity in Zebrafish embryo assessed as induction of morphological deformities at lower jaw at 1 uM incubated at 28.5 degC until 5 days post fertilization; type: organism-based; conditions: in vivo, 120 h; summary of the method: as §1
# Danio rerio [17] = species on record: Danio rerio; test: Toxicity in Zebrafish embryo assessed as induction of changes in heart region at 1 uM; type: organism-based; conditions: in vivo; summary of the method: as §1
# Danio rerio [18] = species on record: Danio rerio; test: Toxicity in Zebrafish embryo assessed as induction of changes in tail region at 1 uM; type: organism-based; conditions: in vivo; summary of the method: as §1
# Danio rerio [19] = species on record: Danio rerio; test: Toxicity in Zebrafish embryo assessed as induction of changes in intestine region at 1 uM; type: organism-based; conditions: in vivo; summary of the method: as §1
# Danio rerio [20] = species on record: Danio rerio; test: Hepatotoxicity in Zebrafish embryo at 28 degC until 7 days post fertilization; type: organism-based; conditions: in vivo, 168 h; summary of the method: as §2
# Danio rerio [21] = species on record: Danio rerio; test: Teratogenicity in Zebrafish embryo incubated at 28.5 degC until 5 days post fertilization; type: ADME, organism-based; conditions: in vivo, 120 h; summary of the method: as §1
# Danio rerio [22] = species on record: Danio rerio; test: Toxicity in Zebrafish embryo assessed as induction of changes in body shape at 1 uM; type: organism-based; conditions: in vivo; summary of the method: as §1
# Danio rerio [23] = species on record: Danio rerio; test: Toxicity in Zebrafish embryo assessed as induction of changes in liver region at 3000 uM; type: organism-based; conditions: in vivo
# Summary of the method: (§4)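 Embryos at 1 dpf were dechorionated with 0.5 mg/ml pronase E and washed in E3. They were exposed in groups of 6 to compound serially diluted in E3 (final 0.1% DMSO) at 28.5 °C until 5 dpf. Embryos were then washed, anesthetized with 0.008% tricaine, and scored blinded for morphology of body shape, somites, notochord, tail, intestine, fins, brain, jaws, heart, liver and swim bladder.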
# Danio rerio [24] = species on record: Danio rerio; test: Toxicity in Zebrafish embryo assessed as induction of changes in lower jaw region at 3000 uM; type: organism-based; conditions: in vivo; summary of the method: as §4
# Danio rerio [25] = species on record: Danio rerio; test: Toxicity in Zebrafish embryo assessed as induction of changes in heart region at 3000 uM; type: organism-based; conditions: in vivo; summary of the method: as §4
# Danio rerio [26] = species on record: Danio rerio; test: Toxicity in Zebrafish embryo assessed as induction of changes in notochords at 3000 uM; type: organism-based, Notochord; conditions: in vivo; summary of the method: as §4
# Danio rerio [27] = species on record: Danio rerio; test: Toxicity in Zebrafish embryo assessed as induction of changes in swim bladder region at 3000 uM; type: organism-based; conditions: in vivo; summary of the method: as §4
# Danio rerio [28] = species on record: Danio rerio; test: Toxicity in Zebrafish embryo assessed as induction of changes in body shape at 3000 uM; type: organism-based; conditions: in vivo; summary of the method: as §4
# Danio rerio [29] = species on record: Danio rerio; test: Toxicity in Zebrafish embryo assessed as induction of changes in tail region at 3000 uM; type: organism-based; conditions: in vivo; summary of the method: as §4
# Danio rerio [30] = species on record: Danio rerio; test: Toxicity in Zebrafish embryo assessed as induction of changes in upper jaw region at 3000 uM; type: organism-based; conditions: in vivo; summary of the method: as §4
# Danio rerio [31] = species on record: Danio rerio; test: Toxicity in Zebrafish embryo assessed as induction of changes in somites at 3000 uM; type: organism-based; conditions: in vivo; summary of the method: as §4
# Danio rerio [32] = species on record: Danio rerio; test: Toxicity in Zebrafish embryo assessed as induction of changes in intestine region at 3000 uM; type: organism-based; conditions: in vivo; summary of the method: as §4
# Danio rerio [33] = species on record: Danio rerio; test: Toxicity in Zebrafish embryo assessed as induction of changes in brain region at 3000 uM; type: organism-based; conditions: in vivo
# Summary of the method: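 Zebrafish embryos collected at 1 dpf, staged, dechorionated with 0.5 mg/ml pronase E and washed in E3 medium. Compound serially diluted in E3 with 0.1% DMSO final. Six embryos per well, exposed at 28.5 °C until 5 dpf, then washed, anaesthetised with 0.008% tricaine and scored for morphology (body shape, somites, notochord, tail, intestine, fins, brain, jaws, heart, liver, swim bladder). Blinded; phenobarbital 3 mM positive control.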
# Danio rerio [34] = species on record: Danio rerio; test: Toxicity in Zebrafish embryo assessed as induction of changes in fins region at 3000 uM; type: organism-based; conditions: in vivo; summary of the method: as §4
# Chain of 3',5'-cyclic-AMP phosphodiesterase 4B (Homo sapiens) (Q07343 whole entry): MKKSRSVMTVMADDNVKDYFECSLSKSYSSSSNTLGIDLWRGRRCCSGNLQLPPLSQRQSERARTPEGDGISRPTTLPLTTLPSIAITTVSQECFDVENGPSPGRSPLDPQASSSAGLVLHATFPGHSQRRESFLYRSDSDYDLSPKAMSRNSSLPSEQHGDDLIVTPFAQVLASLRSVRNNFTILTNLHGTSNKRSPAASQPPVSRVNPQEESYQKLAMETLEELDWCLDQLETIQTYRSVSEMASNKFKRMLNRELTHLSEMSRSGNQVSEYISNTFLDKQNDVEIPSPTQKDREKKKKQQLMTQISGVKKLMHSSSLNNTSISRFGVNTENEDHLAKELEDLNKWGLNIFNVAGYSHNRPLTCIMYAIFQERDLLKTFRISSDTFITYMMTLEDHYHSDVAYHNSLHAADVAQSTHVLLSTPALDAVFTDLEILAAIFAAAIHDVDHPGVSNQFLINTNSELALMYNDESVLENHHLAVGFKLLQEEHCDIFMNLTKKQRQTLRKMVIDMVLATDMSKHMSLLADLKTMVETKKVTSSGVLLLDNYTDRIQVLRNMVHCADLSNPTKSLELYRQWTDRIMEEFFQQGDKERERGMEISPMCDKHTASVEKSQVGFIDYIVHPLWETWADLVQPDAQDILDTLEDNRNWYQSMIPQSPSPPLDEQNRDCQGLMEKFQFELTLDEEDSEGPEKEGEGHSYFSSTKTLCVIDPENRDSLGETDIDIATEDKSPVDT
compound,measurement,setting,value
CCOC(=O)c1ccsc1-n1c(-c2ccccc2)cc2nc3ccccc3nc21,Activity,Danio rerio [1],Toxic
same,selectivity ratio,[2],0.31
same,Activity,Danio rerio [3],Toxic
same,MTC,Danio rerio [4],1 µM
same,NOAEL,Danio rerio [4],< 1 µM
same,Activity,Danio rerio [5],Non-toxic
same,Activity,Danio rerio [6],Non-toxic
same,Activity,Danio rerio [7],Non-toxic
same,Activity,Danio rerio [8],Toxic
same,Activity,Danio rerio [9],Active
same,Activity,Danio rerio [10],Toxic
same,Activity,Danio rerio [11],Toxic
same,Activity,Danio rerio [12],Toxic
same,inhibition,[13],85%
same,Activity,Danio rerio [14],Toxic
same,EC50,Danio rerio [15],3.22 µM
same,Activity,Danio rerio [16],Non-toxic
same,Activity,Danio rerio [17],Non-toxic
same,Activity,Danio rerio [18],Non-toxic
same,Activity,Danio rerio [19],Toxic
same,NOAEL,Danio rerio [20],3 µM
same,NOAEL,Danio rerio [21],1 µM
same,Activity,Danio rerio [22],Non-toxic
CCC1(c2ccccc2)C(=O)NC(=O)NC1=O [PHENOBARBITAL],Activity,Danio rerio [23],Toxic
same,Activity,Danio rerio [24],Toxic
same,Activity,Danio rerio [25],Toxic
same,Activity,Danio rerio [26],Toxic
same,Activity,Danio rerio [27],Toxic
same,Activity,Danio rerio [28],Toxic
same,Activity,Danio rerio [29],Toxic
same,Activity,Danio rerio [30],Toxic
same,Activity,Danio rerio [31],Toxic
same,Activity,Danio rerio [32],Toxic
same,Activity,Danio rerio [33],Toxic
same,Activity,Danio rerio [34],Toxic
